Experiments:
A549 = assay: Cytotoxicity against human A549 cells assessed as cell growth inhibition after 72 hrs by MTS assay; assay type: functional, cell-based; conditions: A549, 72 h
Procedure, shortened: (§1)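 Cells were exposed to compound for 3 days, then stained with MTS as a quantitative metabolic read-out. IC50 is the concentration that inhibits cell growth by 50%.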

HCT-116 [1] = assay: Cytotoxicity against human HCT116 cells assessed as cell growth inhibition after 72 hrs by MTS assay; assay type: functional, cell-based; conditions: HCT-116, 72 h; procedure, shortened: as §1
HCT-116 [2] = assay: Cytotoxicity against p53 deficient human HCT116 cells assessed as cell growth inhibition after 72 hrs by MTS assay; assay type: functional, cell-based; conditions: HCT-116, 72 h; procedure, shortened: as §1
[3] = Cytotoxicity against mrp-1/mdr-1 overexpressing human CEM-DNR-bulk cells assessed as cell growth inhibition after 72 hrs by MTS assay; assay type: functional, cell-based
Procedure, shortened: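 Cells were exposed to compound for 3 days, then stained with MTS as a quantitative metabolic read-out.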

[4] = Cytotoxicity against human K562-TAX cells assessed as cell growth inhibition after 72 hrs by MTS assay; assay type: functional, cell-based; procedure, shortened: as §1
HepG2 = assay: Cytotoxicity against human HepG2 cells assessed as reduction in cell viability after 72 hrs by XTT assay; assay type: functional, cell-based; conditions: HepG2, 72 h
Procedure, shortened: (§2)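 Cells were incubated with compound for 3 days. Viability was then measured with the XTT tetrazolium assay.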

U2OS = assay: Cytotoxicity against human U2OS cells assessed as cell growth inhibition after 72 hrs by MTS assay; assay type: functional, cell-based
HL-60 = assay: Cytotoxicity against human HL60 cells assessed as reduction in cell viability after 72 hrs by XTT assay; assay type: functional, cell-based; conditions: HL-60, 72 h; procedure, shortened: as §2
[5] = Cytotoxicity against human HuH7 cells; assay type: cell-based, Huh-7
BJ = assay: Cytotoxicity against human BJ cells assessed as cell growth inhibition after 72 hrs by MTS assay; assay type: cell-based; procedure, shortened: as §1
Hepatitis C virus [6] = assay: Anti-HCV activity against Hepatitis C virus genotype 1b infected in human Huh7 replicon cells after 96 hrs by luciferase reporter gene assay; assay type: functional, cell-based, Hepacivirus hominis; conditions: Huh-7, 96 h
HeLa S3 = assay: Cytotoxicity against human HeLaS3 cells assessed as reduction in cell viability after 72 hrs by XTT assay; assay type: functional, cell-based; conditions: HeLa S3, 72 h; procedure, shortened: as §2
K562 = assay: Cytotoxicity against human K562 cells assessed as cell growth inhibition after 72 hrs by MTS assay; assay type: functional, cell-based; conditions: K562, 72 h; procedure, shortened: as §1
Hepatitis C virus [7] = assay: Anti-HCV activity against Hepatitis C virus genotype 2a infected in human Huh7 replicon cells after 96 hrs by luciferase reporter gene assay; assay type: functional, cell-based, Hepacivirus hominis; conditions: Huh-7, 96 h
CCRF-CEM = assay: Cytotoxicity against human CCRF-CEM cells assessed as cell growth inhibition after 72 hrs by MTS assay
MRC5 = assay: Cytotoxicity against human MRC5 cells assessed as cell growth inhibition after 72 hrs by MTS assay; assay type: cell-based; conditions: MRC5, 72 h; procedure, shortened: as §1

Row | Structure (SMILES) | IC50 (A549) [µM] | IC50 (HCT-116 [1]) [µM] | IC50 (HCT-116 [2]) [µM] | IC50 [3] [µM] | IC50 [4] [µM] | IC50 (HepG2) [µM] | IC50 (U2OS) [µM] | IC50 (HL-60) [µM] | CC50 [5] [µM] | IC50 (BJ) [µM] | EC50 (Hepatitis C virus [6]) [µM] | IC50 (HeLa S3) [µM] | IC50 (K562) [µM] | EC50 (Hepatitis C virus [7]) [µM] | IC50 (CCRF-CEM) [µM] | IC50 (MRC5) [µM]
1 | Nc1ncnc2c1c1ccsc1n2[C@@H]1O[C@H](CO)[C@@H](O)[C@H]1O | 30.1 | 46.7 | 10.9 | 41.2 | 0.82 | 1.46 | 0.51 | 0.95 | > 44.4 | 1.09 | 17.5 | > 50 | 36.3 | > 44.4 | 0.3 | > 50
2 | OC[C@H]1O[C@@H](n2c3ccsc3c3c(-c4cc5ccccc5o4)ncnc32)[C@H](O)[C@@H]1O | 21.2 | 16.2 | 12.3 | 14.4 | 17.9 | 4.28 | 18.5 | 2.38 | 19.6 to 26.6 | 23 | 2.1 | 24.3 | 15.4 | 13.9 | 6.86 | 32.6
3 | CN(C)c1ncnc2c1c1ccsc1n2[C@@H]1O[C@H](CO)[C@@H](O)[C@H]1O | > 50 | > 50 | > 50 | > 50 | > 50 | > 50 | > 50 | > 50 | – | > 50 | – | > 50 | > 50 | – | > 50 | > 50
4 | CC(C)C(=O)OC[C@H]1O[C@@H](n2ccc(N)nc2=O)[C@](C)(F)[C@@H]1OC(=O)C(C)C [MERICITABINE] | – | – | – | – | – | – | – | – | > 44.4 | – | – | – | – | – | – | –
5 | Nc1ccn([C@@H]2O[C@H](CO)[C@@H](O)C2(F)F)c(=O)n1 [GEMCITABINE] | – | – | – | – | – | – | – | – | – | > 50 | – | – | – | – | – | > 50
6 | CN(C)c1ncnc2c1c1sccc1n2[C@@H]1O[C@H](CO)[C@@H](O)[C@H]1O | > 50 | > 50 | > 50 | > 50 | > 50 | > 50 | > 50 | > 50 | – | > 50 | – | > 50 | > 50 | – | 47.6 | > 50
7 | OC[C@H]1O[C@@H](n2c3ncnc(-c4ccco4)c3c3ccsc32)[C@H](O)[C@@H]1O | > 50 | > 50 | > 50 | > 50 | > 50 | > 50 | > 50 | > 50 | – | > 50 | – | > 50 | > 50 | – | > 50 | > 50
8 | OC[C@H]1O[C@@H](n2c3ccsc3c3c(-c4ccco4)ncnc32)[C@H](O)[C@@H]1O | > 50 | > 50 | > 50 | > 50 | > 50 | > 50 | > 50 | > 50 | – | > 50 | – | > 50 | > 50 | – | > 50 | > 50
9 | OC[C@H]1O[C@@H](n2c3ccsc3c3c(-c4ccoc4)ncnc32)[C@H](O)[C@@H]1O | > 50 | > 50 | > 50 | > 50 | > 50 | > 50 | > 50 | > 50 | – | 32 | – | > 50 | > 50 | – | 3.61 | > 50
10 | OC[C@H]1O[C@@H](n2c3ncnc(-c4ccoc4)c3c3ccsc32)[C@H](O)[C@@H]1O | > 50 | > 50 | > 50 | > 50 | > 50 | > 50 | > 50 | > 50 | – | > 50 | – | > 50 | > 50 | – | > 50 | > 50

Reference: ChEMBL document CHEMBL4007430, “Synthesis and Cytostatic and Antiviral Profiling of Thieno-Fused 7-Deazapurine Ribonucleosides” (J Med Chem, 2017)
